Experimental data taken from ChEMBL document CHEMBL1145048, “Functionalized glycomers as growth inhibitors and inducers of apoptosis in human glioblastoma cells” (J Med Chem, 2003).

Tests used:
[1] = Glycomer activity determined as growth inhibition of human glioblastoma LN18 cells; format: functional, cell-based
How it was run: (§1)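 Cells grown 24 h with FCS, then 24 h without FCS, then exposed to glycomers at increasing concentrations in serum-free medium for 24 h. MTT at 0.2 mg/mL was added for the last 2 h, formazan was dissolved in 0.1 N HCl/2-propanol and read at 540 nm. Growth inhibition = treated/control MTT reduction. IC50 is the concentration giving 50% inhibition from dose–response curves. Triplicate, mean ± SD.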

[2] = Glycomer activity determined as growth inhibition of human glioblastoma LNZ308 cells; format: functional, cell-based; settings: Homo sapiens, LNZ308; how it was run: as §1
[3] = Apoptosis index was determined against human glioblastoma LN18 cells at concentration of 25 uM after total exposure time of 24 hours; format: functional, cell-based
How it was run: (§2)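 Cells seeded to half confluence in DMEM-10% FCS for 24 h, then held 24 h without FCS before glycomer addition in serum-free medium. At the end of the incubation, histone-associated DNA fragments (mono- and oligonucleosomes) in still-adherent cells were measured by photometric ELISA (absorbance 405 nm). Apoptosis index = absorbance of treated / untreated wells, untreated set at 1.00. Done in triplicate.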

[4] = Apoptosis index was determined against human glioblastoma LN18 cells at concentration of 11 uM after total exposure time of 15 hours; format: functional, cell-based; how it was run: as §2
[5] = Efficacy index was evaluated as ratio of apoptosis index to MTT reduction for human glioblastoma LN18 cells at 0 uM concentration; format: functional, cell-based
How it was run: (§3)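 Cells grown 24 h with FCS, then deprived of FCS for 10 h, then exposed to glycomers for 12 h. In adherent cells, MTT reduction (540 nm), [3H]-thymidine incorporation (cpm) and nucleosome-fragment apoptosis index (treated vs control) were measured. Efficacy index = ratio of thymidine incorporation or apoptosis index to MTT reduction.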

[6] = Efficacy index was evaluated as ratio of apoptosis index to MTT reduction for human glioblastoma LN18 cells at 11.3 uM concentration; format: functional, cell-based; how it was run: as §3
[7] = Efficacy index was evaluated as ratio of apoptosis index to MTT reduction for human glioblastoma LN18 cells at 22.5 uM concentration; format: functional, cell-based; how it was run: as §3
[8] = Efficacy index was evaluated as ratio of apoptosis index to MTT reduction for human glioblastoma LN18 cells at 4.5 uM concentration; format: functional, cell-based; how it was run: as §3
[9] = Efficacy index was evaluated as ratio of inhibition of DNA synthesis (3HT incorporation) to inhibition of growth(MTT) for human glioblastoma LN18 cells at 0 uM concentration; format: functional, cell-based; how it was run: as §3
[10] = Efficacy index was evaluated as ratio of inhibition of DNA synthesis (3HT incorporation) to inhibition of growth(MTT) for human glioblastoma LN18 cells at 11.3 uM concentration; format: functional, cell-based; how it was run: as §3
[11] = Efficacy index was evaluated as ratio of inhibition of DNA synthesis (3HT incorporation) to inhibition of growth(MTT) for human glioblastoma LN18 cells at 22.5 uM concentration; format: functional, cell-based; how it was run: as §3
[12] = Efficacy index was evaluated as ratio of inhibition of DNA synthesis (3HT incorporation) to inhibition of growth(MTT) for human glioblastoma LN18 cells at 4.5 uM concentration; format: functional, cell-based; how it was run: as §3
[13] = Efficacy index was evaluated as ratio of apoptosis index to MTT reduction for human glioblastoma LNZ308 cells at 0 uM concentration; format: functional, cell-based; how it was run: as §3
[14] = Efficacy index was evaluated as ratio of apoptosis index to MTT reduction for human glioblastoma LNZ308 cells at 11.3 uM concentration; format: functional, cell-based; how it was run: as §3
[15] = Efficacy index was evaluated as ratio of apoptosis index to MTT reduction for human glioblastoma LNZ308 cells at 22.5 uM concentration; format: functional, cell-based; how it was run: as §3
[16] = Efficacy index was evaluated as ratio of apoptosis index to MTT reduction for human glioblastoma LNZ308 cells at 4.5 uM concentration; format: functional, cell-based; how it was run: as §3
[17] = Apoptosis index was determined against human glioblastoma LNZ308 cells at concentration of 11 uM after total exposure time of 15 hours; format: functional, cell-based; how it was run: as §2
[18] = Efficacy index was evaluated as ratio of inhibition of DNA synthesis (3HT incorporation) to inhibition of growth(MTT) for human glioblastoma LNZ308 cells at 0 uM concentration; format: functional, cell-based; how it was run: as §3
[19] = Efficacy index was evaluated as ratio of inhibition of DNA synthesis (3HT incorporation) to inhibition of growth(MTT) for human glioblastoma LNZ308 cells at 11.3 uM concentration; format: functional, cell-based; how it was run: as §3
[20] = Efficacy index was evaluated as ratio of inhibition of DNA synthesis (3HT incorporation) to inhibition of growth(MTT) for human glioblastoma LNZ308 cells at 22.5 uM concentration; format: functional, cell-based; how it was run: as §3
[21] = Apoptosis index was determined against human glioblastoma LN18 cells at 16 uM after total exposure of 10 hours; format: functional; how it was run: as §2
[22] = Apoptosis index was determined against human glioblastoma LNZ308 cells at 16 uM and total exposure time of 10 hours; format: functional; how it was run: as §2
[23] = Efficacy index was evaluated as ratio of inhibition of DNA synthesis (3HT incorporation) to inhibition of growth(MTT) for human glioblastoma LNZ308 cells at 4.5 uM concentration; format: functional, cell-based; how it was run: as §3

## C=CCO[C@H]1[C@H](O)[C@H](COCc2ccccc2)O[C@@H](Oc2ccc(OC)cc2)[C@H]1OC(C)=O
[1]; Homo sapiens, LN-18
  IC50: > 50 µM
[2]
  IC50: > 50 µM

## C=CCO[C@H]1[C@H](O)[C@H](COS(=O)(=O)c2cccc(C(F)(F)F)c2)O[C@H](Oc2ccc(I)cc2)[C@@H]1OC(=O)CCC
[1]; Homo sapiens, LN-18
  IC50: 25 µM
[2]
  IC50: 42 µM

## C=CCO[C@@H]1[C@H](O)[C@H](Oc2ccc(Br)cc2)O[C@@H](COCc2ccccc2)[C@H]1O
[3]
  Apoptosis index: 1.19
[1]; Homo sapiens, LN-18
  IC50: > 50 µM
[2]
  IC50: > 50 µM

## CO[C@@H]1[C@H](O)[C@H](Oc2ccc(I)cc2)O[C@@H](COS(=O)(=O)c2cccc(C(F)(F)F)c2)[C@H]1O
[1]; Homo sapiens, LN-18
  IC50: > 50 µM
[2]
  IC50: > 50 µM

## C=CCO[C@H]1[C@H](O)[C@H](COS(=O)(=O)c2cccc(C(F)(F)F)c2)O[C@@H](Oc2ccc(Br)cc2)[C@H]1OC(=O)CCC
[1]; Homo sapiens, LN-18
  IC50: > 50 µM
[2]
  IC50: > 50 µM

## C=CCO[C@H]1[C@H](O)[C@H](COCc2ccccc2)O[C@@H](Oc2ccc(I)cc2)[C@H]1OC(=O)CC
[4]
  Apoptosis index: 3.67
[5]
  Efficacy index: 0.93
[6]
  Efficacy index: 4.85
[7]
  Efficacy index: 8.3
[8]
  Efficacy index: 1.92
[9]
  Efficacy index: 16.2
[10]
  Efficacy index: 0.09
[11]
  Efficacy index: 0.58
[12]
  Efficacy index: 6.23
[1]; Homo sapiens, LN-18
  IC50: 11.5 µM
[13]
  Efficacy index: 0.95
[14]
  Efficacy index: 0.7
[15]
  Efficacy index: 2.32
[16]
  Efficacy index: 0.62
[17]
  Apoptosis index: 0.91
[18]
  Efficacy index: 9.79
[19]
  Efficacy index: 2.04
[20]
  Efficacy index: 0.34
[2]
  IC50: 17.5 µM

## C=CCO[C@H]1[C@H](O)[C@H](COS(=O)(=O)c2cccc(C(F)(F)F)c2)O[C@@H](Oc2ccc(I)cc2)[C@H]1OC(C)=O
[1]; Homo sapiens, LN-18
  IC50: 12.5 µM
[2]
  IC50: 13 µM

## CCCO[C@H]1[C@H](O)[C@H](COS(=O)(=O)c2cccc(C(F)(F)F)c2)O[C@@H](Oc2ccccc2)[C@H]1OC(=O)CCC
[1]; Homo sapiens, LN-18
  IC50: > 50 µM
[2]
  IC50: > 50 µM

## C=CCO[C@H]1[C@@H](O)[C@H](COCc2ccccc2)O[C@@H](Oc2ccc(I)cc2)[C@H]1OC(=O)CCC
[1]; Homo sapiens, LN-18
  IC50: 20 µM
[2]
  IC50: 37 µM

## C=CCO[C@H]1[C@H](O)[C@H](COS(=O)(=O)c2cccc(C(F)(F)F)c2)O[C@@H](Oc2ccc(I)cc2)[C@H]1OC(=O)CCC (stereo in doubt; 16a)
[1]; Homo sapiens, LN-18
  IC50: 40 µM
[2]
  IC50: 29 µM

## C=CCO[C@H]1[C@H](O)[C@H](COS(=O)(=O)c2cccc(C(F)(F)F)c2)O[C@@H](Oc2ccc(I)cc2)[C@H]1OC(=O)CC
[5]
  Efficacy index: 0.93
[6]
  Efficacy index: 3.51
[21]
  Apoptosis index: 3.82
[7]
  Efficacy index: 9.6
[8]
  Efficacy index: 1.19
[9]
  Efficacy index: 16.2
[10]
  Efficacy index: 0.23
[11]
  Efficacy index: 0.3
[12]
  Efficacy index: 4.87
[1]; Homo sapiens, LN-18
  IC50: 7 µM
[13]
  Efficacy index: 0.95
[14]
  Efficacy index: 2.03
[15]
  Efficacy index: 5.09
[16]
  Efficacy index: 0.99
[22]
  Apoptosis index: 8.97
[18]
  Efficacy index: 9.79
[19]
  Efficacy index: 1.23
[20]
  Efficacy index: 0.24
[23]
  Efficacy index: 5
[2]
  IC50: 11.5 µM

## C=CCOC1C(O)C(CNS(=O)(=O)c2cccc(C(F)(F)F)c2)OC(Oc2ccc(I)cc2)C1OC(=O)CCC (stereo in doubt; 10b)
[1]; ln18
  IC50: 6.5 µM
[2]
  IC50: 17.5 µM

## C=CCOC1C(O)C(CNS(=O)(=O)c2cccc(C(F)(F)F)c2)OC(Oc2ccc(I)cc2)C1O (stereo unspecified)
[1]; Homo sapiens, LN-18
  IC50: 16 µM
[2]
  IC50: 27 µM

## CCCO[C@H]1[C@H](O)[C@H](COCc2ccccc2)O[C@@H](Oc2ccc(OC)cc2)[C@H]1OC(C)=O
[1]; Homo sapiens, LN-18
  IC50: > 50 µM
[2]
  IC50: > 50 µM

## C=CCO[C@H]1[C@@H](O)[C@H](COS(=O)(=O)c2cccc(C(F)(F)F)c2)O[C@@H](Oc2ccc(I)cc2)[C@H]1OC(=O)C(C)C
[1]; Homo sapiens, LN-18
  IC50: 18.5 µM
[2]
  IC50: 18 µM
